{"source": "ChEMBL document CHEMBL1122328", "about": "“Hypolipidemic activity of phthalimide derivatives. 2. N-phenylphthalimide and derivatives” (1983)", "assay_type_in_all_cases": "functional", "key": {"Rattus norvegicus [1]": {"tested_on": "Rattus norvegicus", "test": "Effect on low density Phospholipids Holtzman rats after 14 days administration", "in_short": "(§1)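 Holtzman male rats (~400 g) given drug at 20 (mg/kg)/day for 14 days; on day 14 blood taken from the abdominal aorta and serum separated by centrifugation at 3500 rpm; lipid and protein content of the lipoprotein fractions measured.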"}, "Mus musculus [2]": {"tested_on": "Mus musculus", "test": "In vitro effect on CF1 male mouse on HMGCoA reductase after 16 days at a dose of 40 (mg/kg)/day", "in_short": "(§2)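 In vivo enzyme study. CF₁ male mice were dosed ip for 16 days in 1% CMC, and liver was homogenised to 10% in 0.25 M sucrose with 0.001 M EDTA. Enzymes assayed: acetyl-CoA synthetase as hydroxamate at 540 nm after 30 min at 37 °C; HMG CoA reductase with [1-¹⁴C]acetate in 9000g supernatant for 60 min at 37 °C; fatty acid synthetase with [2-¹⁴C]malonyl-CoA; acyltransferase with [³H]glycerol 3-phosphate and microsomes for 10 min; phosphatidate phosphohydrolase as released phosphate at 820 nm after 30 min. N = 6; reported as % control.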"}, "Mus musculus [3]": {"species": "Mus musculus", "test": "In vitro effect on CF1 male mouse on Fatty acid synthetase"}, "Mus musculus [4]": {"tested_on": "Mus musculus", "test": "Effect on Serum cholesterol levels on CF1 male mice at a dose of 12.5 (mg/kg)/day after 9 days", "in_short": "(§3)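 CF1 male mice (~25 g), drug suspended in 1% carboxymethylcellulose in water, given ip daily for 16 days; n = 6; vehicle control. Tail-vein blood on days 9 and 16, serum cholesterol by modified Liebermann–Burchard reaction; day-14 serum triglyceride by commercial kit; expressed as % control.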"}, "Rattus norvegicus [5]": {"tested_on": "Rattus norvegicus", "test": "Effect on high density Phospholipids Holtzman rats after 14 days administration", "in_short": "as §1"}, "Mus musculus [6]": {"tested_on": "Mus musculus", "test": "Effect on Serum triglyceride levels on CF1 male mice at a dose of 20 (mg/kg)/day after 14 days", "in_short": "as §3"}, "Mus musculus [7]": {"species": "Mus musculus", "test": "In vitro effect on CF1 male mouse on phosphatidate phosphohydrolase"}, "Mus musculus [8]": {"tested_on": "Mus musculus", "test": "Effect on Serum cholesterol levels on CF1 male mice at a dose of 50 (mg/kg)/day after 9 days", "in_short": "as §3"}, "Mus musculus [9]": {"tested_on": "Mus musculus", "test": "In vitro effect on CF1 male mouse onAc-CoA carboxylase after 16 days at a dose of 20 (mg/kg)/day", "conditions": "in the assay text read “In vivo” for “In vitro”", "in_short": "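Mice (CF1 males) given agent ip daily for 16 days in 1% carboxymethylcellulose; liver 10% homogenate in 0.25 M sucrose + 0.001 M EDTA. Acetyl-CoA carboxylase first polymerized 30 min at 37 °C, then incubated 30 min at 37 °C with sodium [14C]bicarbonate (41.0 mCi/mmol); incorporated label counted. Activity as % of vehicle control; N = 6.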"}, "Mus musculus [10]": {"tested_on": "Mus musculus", "test": "In vitro effect on CF1 male mouse on Fatty acid synthetase after 16 days at a dose of 10 (mg/kg)/day", "in_short": "as §2"}, "Rattus norvegicus [11]": {"tested_on": "Rattus norvegicus", "test": "Effect on very low density Phospholipids Holtzman rats after 14 days administration", "in_short": "(§4)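 Holtzman male rats (~400 g) received drug at 20 (mg/kg)/day for 14 days. On day 14, blood was collected from the abdominal aorta and serum was separated by centrifugation at 3500 rpm. Lipid content of the lipoprotein fractions was then determined.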"}, "Mus musculus [12]": {"tested_on": "Mus musculus", "test": "Effect on Serum triglceride levels on CF1 male mice at a dose of 100 (mg/kg)/day after 14 days", "in_short": "as §3"}, "Mus musculus [13]": {"tested_on": "Mus musculus", "test": "Effect on cholesterol from CF1 male mice after 16 days at a dose of 20 (mg/kg/day)", "in_short": "(§5)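 CF1 male mice dosed ip for 16 days at 10–60 (mg/kg)/day; liver taken and 10% homogenate made in 0.25 M sucrose + 0.001 M EDTA; aliquot extracted by Folch and Bligh–Dyer methods, mg lipid weighed, cholesterol measured by Liebermann–Burchard method; n = 6; % of 1% CMC control.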"}, "Mus musculus [14]": {"tested_on": "Mus musculus", "test": "Effect on Serum cholesterol levels on CF1 male mice at a dose of 20 (mg/kg)/day after 16 days", "in_short": "as §3"}, "Mus musculus [15]": {"tested_on": "Mus musculus", "test": "Effect on mg of lipid from CF1 male mice after 16 days at a dose of 20 (mg/kg/day)", "in_short": "as §5"}, "Mus musculus [16]": {"tested_on": "Mus musculus", "test": "In vitro effect on CF1 male mouse on acyltransferase after 16 days at a dose of 40 (mg/kg)/day", "in_short": "as §2"}, "Mus musculus [17]": {"tested_on": "Mus musculus", "test": "Effect on mg of lipid from CF1 male mice after 16 days at a dose of 40 (mg/kg/day)", "in_short": "as §5"}, "Mus musculus [18]": {"tested_on": "Mus musculus", "test": "In vitro effect on CF1 male mouse on acyltransferase after 16 days at a dose of 20 (mg/kg)/day", "in_short": "as §2"}, "Mus musculus [19]": {"tested_on": "Mus musculus", "test": "In vitro effect on CF1 male mouse on phosphatidate phosphohydrolase after 16 days at a dose of 20 (mg/kg)/day", "in_short": "as §2"}, "Mus musculus [20]": {"tested_on": "Mus musculus", "test": "In vitro effect on CF1 male mouse on Fatty acid synthetase after 16 days at a dose of 20 (mg/kg)/day", "in_short": "as §2"}, "Mus musculus [21]": {"tested_on": "Mus musculus", "test": "Effect on Serum triglceride levels on CF1 male mice at a dose of 25 (mg/kg)/day after 14 days", "in_short": "as §3"}, "Mus musculus [22]": {"tested_on": "Mus musculus", "test": "Effect on phospholipids from CF1 male mice after 16 days at a dose of 20 (mg/kg/day)", "in_short": "(§6)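 Dosing was ip in CF₁ male mice (~25 g) for 16 days, with compound suspended in 1% carboxymethylcellulose. Liver was then taken and homogenised to 10% in 0.25 M sucrose with 0.001 M EDTA. Lipid was extracted from a 2 mL aliquot by the Folch and Bligh–Dyer methods and total mg of lipid was weighed. Cholesterol (Liebermann–Burchard), triglycerides (kit), neutral lipids and phospholipids were then measured; N = 6; reported as % of vehicle control.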"}, "Rattus norvegicus [23]": {"tested_on": "Rattus norvegicus", "test": "Effect on very low density neutral lipids Holtzman rats after 14 days administration", "in_short": "as §4"}, "Mus musculus [24]": {"tested_on": "Mus musculus", "test": "In vitro effect on CF1 male mouse on phosphatidate phosphohydrolase after 16 days at a dose of 60 (mg/kg)/day", "in_short": "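CF1 male mice dosed ip daily for 16 days, drug suspended in 1% carboxymethylcellulose; liver taken as 10% homogenate in 0.25 M sucrose + 0.001 M EDTA. Phosphatidate phosphohydrolase measured as inorganic phosphate released from phosphatidic acid after 30 min, developed with ascorbic acid/ammonium molybdate, read at 820 nm. Expressed as % of 1% CMC vehicle control; N = 6.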"}, "Rattus norvegicus [25]": {"tested_on": "Rattus norvegicus", "test": "Effect on Serum cholesterol levels on Holtzman rats at a dose of 20 (mg/kg)/day after 16 days", "in_short": "(§7)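 Holtzman male rats (~200 g) dosed orally by intubation needle daily for 16 days, drug suspended in 1% carboxymethylcellulose; n = 6; vehicle control. Tail-vein serum cholesterol on days 9 and 16 by modified Liebermann–Burchard reaction; day-14 serum triglyceride by commercial kit; % control.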"}, "Mus musculus [26]": {"tested_on": "Mus musculus", "test": "Effect on phospholipids from CF1 male mice after 16 days at a dose of 40 (mg/kg/day)", "in_short": "as §6"}, "Mus musculus [27]": {"tested_on": "Mus musculus", "test": "Effect on cholesterol from CF1 male mice after 16 days at a dose of 60 (mg/kg/day)", "in_short": "as §5"}, "Rattus norvegicus [28]": {"tested_on": "Rattus norvegicus", "test": "Effect on Serum cholesterol levels on Holtzman rats at a dose of 30 (mg/kg)/day after 9 days", "in_short": "as §7"}, "Rattus norvegicus [29]": {"tested_on": "Rattus norvegicus", "test": "Effect on Serum cholesterol levels on Holtzman rats at a dose of 10 (mg/kg)/day after 16 days", "in_short": "as §7"}, "Mus musculus [30]": {"tested_on": "Mus musculus", "test": "Effect on triglycerides from CF1 male mice after 16 days at a dose of 40 (mg/kg/day)", "in_short": "as §6"}}}
{"smiles": "CC(=O)c1ccccc1N1C(=O)c2ccccc2C1=O", "values": [{"measurement": "Control", "setting": "Rattus norvegicus [1]", "result": 87, "unit": "%"}, {"measurement": "Control", "setting": "Mus musculus [2]", "result": 84, "unit": "%"}, {"measurement": "Control", "setting": "Mus musculus [3]", "result": 107, "unit": "%"}, {"measurement": "Control", "setting": "Mus musculus [4]", "result": 83, "unit": "%"}, {"measurement": "Control", "setting": "Rattus norvegicus [5]", "result": 446, "unit": "%"}, {"measurement": "Control", "setting": "Mus musculus [6]", "result": 56, "unit": "%"}, {"measurement": "Control", "setting": "Mus musculus [7]", "result": 65, "unit": "%"}, {"measurement": "Control", "setting": "Mus musculus [8]", "result": 68, "unit": "%"}, {"measurement": "Control", "setting": "Mus musculus [9]", "result": 41, "unit": "%"}, {"measurement": "Control", "setting": "Mus musculus [10]", "result": 106, "unit": "%"}, {"measurement": "Control", "setting": "Rattus norvegicus [11]", "result": 359, "unit": "%"}, {"measurement": "Control", "setting": "Mus musculus [12]", "result": 59, "unit": "%"}, {"measurement": "Control", "setting": "Mus musculus [13]", "result": 73, "unit": "%"}, {"measurement": "Serum cholesterol (% of control)", "setting": "Mus musculus [14]", "result": 43, "unit": "%"}, {"measurement": "Control", "setting": "Mus musculus [15]", "result": 85, "unit": "%"}, {"measurement": "Control", "setting": "Mus musculus [16]", "result": 43, "unit": "%"}, {"measurement": "Control", "setting": "Mus musculus [17]", "result": 80, "unit": "%"}, {"measurement": "Control", "setting": "Mus musculus [18]", "result": 41, "unit": "%"}, {"measurement": "Control", "setting": "Mus musculus [19]", "result": 68, "unit": "%"}, {"measurement": "Control", "setting": "Mus musculus [20]", "result": 97, "unit": "%"}, {"measurement": "Control", "setting": "Mus musculus [21]", "result": 61, "unit": "%"}, {"measurement": "Control", "setting": "Mus musculus [22]", "result": 163, "unit": "%"}, {"measurement": "Control", "setting": "Rattus norvegicus [23]", "result": 81, "unit": "%"}, {"measurement": "Control", "setting": "Mus musculus [24]", "result": 98, "unit": "%"}, {"measurement": "Control", "setting": "Rattus norvegicus [25]", "result": 56, "unit": "%"}, {"measurement": "Control", "setting": "Mus musculus [26]", "result": 143, "unit": "%"}, {"measurement": "Control", "setting": "Mus musculus [27]", "result": 82, "unit": "%"}, {"measurement": "Control", "setting": "Rattus norvegicus [28]", "result": 76, "unit": "%"}, {"measurement": "Control", "setting": "Rattus norvegicus [29]", "result": 54, "unit": "%"}, {"measurement": "Control", "setting": "Mus musculus [30]", "result": 91, "unit": "%"}]}
